# Compound activity (PubChem)
# Hits are enriched below; roughly 2.3% of the tested compounds scored in any of these assays.
# TRPC4 act – activators of mouse TRPC4 channel; HEK293 TRPC4beta/mu-opioid, Fluo4 calcium fluorescence; hits give high values; AID 2237; actives 0.49% (n = 310,000); Q9QUQ5; B-score at 10 µM;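 active = B-score above 5 SD of library B-scores, and initial fluorescence ratio not above library mean plus 5 SD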;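 also: positive B-score marks a calcium rise read as TRPC4 activation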
# Target sequence (Q9QUQ5 whole entry, looked up): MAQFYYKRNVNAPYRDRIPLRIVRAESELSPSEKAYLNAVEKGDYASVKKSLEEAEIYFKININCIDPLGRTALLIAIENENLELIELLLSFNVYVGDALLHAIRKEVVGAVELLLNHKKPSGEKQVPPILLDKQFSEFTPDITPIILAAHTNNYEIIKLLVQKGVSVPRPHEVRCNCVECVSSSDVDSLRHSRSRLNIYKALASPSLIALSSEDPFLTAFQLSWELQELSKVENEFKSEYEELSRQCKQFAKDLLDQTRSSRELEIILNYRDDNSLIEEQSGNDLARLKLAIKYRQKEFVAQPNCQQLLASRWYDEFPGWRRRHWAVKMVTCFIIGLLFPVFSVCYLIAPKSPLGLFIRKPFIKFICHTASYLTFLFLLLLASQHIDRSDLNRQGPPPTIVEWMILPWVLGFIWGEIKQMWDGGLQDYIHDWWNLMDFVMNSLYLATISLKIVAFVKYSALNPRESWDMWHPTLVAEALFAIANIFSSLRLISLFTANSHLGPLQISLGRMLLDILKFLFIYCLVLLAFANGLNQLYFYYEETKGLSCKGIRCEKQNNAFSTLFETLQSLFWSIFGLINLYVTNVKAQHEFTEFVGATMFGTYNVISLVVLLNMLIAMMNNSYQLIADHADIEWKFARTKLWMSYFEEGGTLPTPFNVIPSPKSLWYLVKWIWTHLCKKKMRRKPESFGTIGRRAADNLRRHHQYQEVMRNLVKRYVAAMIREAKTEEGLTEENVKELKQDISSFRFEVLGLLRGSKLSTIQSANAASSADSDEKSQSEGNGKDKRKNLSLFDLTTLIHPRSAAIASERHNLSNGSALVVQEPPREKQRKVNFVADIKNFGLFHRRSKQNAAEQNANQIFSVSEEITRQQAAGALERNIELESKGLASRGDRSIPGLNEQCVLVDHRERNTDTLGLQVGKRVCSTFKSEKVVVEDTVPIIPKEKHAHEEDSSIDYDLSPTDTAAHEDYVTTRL
#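 Assay system – TRPC4beta and mu-opioid receptor HEK293 stable cells · Measured by – Fluo4 fluorescence, kinetic · Schedule – dye loading 45 min room temperature, 110 s kinetic read · Read-out – B-scored integrated calcium fluorescence ratio · Controls – buffer and maximal DAMGO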
# TRPC4 block – blocks the mouse TRPC4 cation channel | Q9QUQ5 | HEK293 TRPC4beta/mu-opioid, DAMGO-evoked Fluo4 calcium flux; hits give low values | B-score at 10 µM | actives 0.39% (n = 300,000) | AID 2247;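 active = B-score over 3 SD under the library average, no early fluorescence shift, positive overall ratio signal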
#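 Assay system: TRPC4beta/mu-opioid receptor HEK293 cell line; compound dosing: single concentration per test compound; detection: Fluo4 Ca2+ flux fluorescence; evaluation: per-well B score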
# TRPC6 activator – activators of mouse TRPC6 channel; B-score at 10 µM; actives 0.13% (n = 310,000); Q61143; HEK293-TRPC6 membrane potential dye fluorescence; hits give high values; AID 2550;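 active = B-score of the integrated fluorescence ratio above library mean plus 3 SD, and starting fluorescence ratio within library mean plus 5 SD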;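 also: higher score means more depolarization so channel activation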
# TRPC6 inh – mouse TRPC6 channel inhibition; HEK293-TRPC6, membrane potential dye, ACh-evoked depolarization; hits give low values; B-score at 10 µM; actives 1.1% (n = 310,000); AID 2553;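 active = B-score under library mean minus 3 SD, initial fluorescence not abnormally high, positive integrated signal ratio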;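 also: B-score derived from integrated fluorescence ratio over the kinetic read; more negative B-score means stronger inhibition of depolarization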
# TRPC4 potent – allosteric potentiators of mouse TRPC4 channel | Q9QUQ5 | HEK293 TRPC4beta/mu-opioid, DAMGO EC20, Fluo-4 Ca2+ flux; hits give high values | actives 0.42% (n = 310,000) | B-score at 10 µM;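 active = B-score of calcium response area above 5 SD of library B-scores, with initial fluorescence ratio within 5 SD of library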;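 also: B-score of integrated fluorescence ratio over time as area under calcium response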
# TRPC4 spec 2 – second selectivity test of TRPC6 inhibitors: effect on mouse TRPC4; shares compounds with TRPC6 inh; HEK293 TRPC4/MOR, membrane potential dye fluorescence; channel activated by saturating DAMGO dose; inhibition, % at 10 µM; actives 42% (n = 920);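 active = compounds whose fluorescence signal differed from control wells by over 3 SD, either direction, in both duplicate plates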
# TRPC4 spec – mouse TRPC4 off-target activity of TRPC6 inhibitors; AID 2777; activity change, negative = inhibition, % at 10 µM; HEK293 TRPC4/mu-opioid, membrane potential fluorescence; actives 61% (n = 920); shares compounds with TRPC6 inh;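 active = rise or fall in signal beyond 3 SD of buffer-only wells in both replicate plates, either sign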;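 also: integrated kinetic ratio of fluorescence range over baseline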
# HEK293 MPD ctr 2-1 – second check of TRPC6 inhibitor effects in parental HEK293 cells | parental HEK293 membrane potential dye fluorescence; maximal acetylcholine challenge after compound addition | shares compounds with TRPC6 inh | actives 31% (n = 920) | signal change vs control, % at 10 µM;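 active = membrane potential signal moving either way by over 3 SD of the maximum-effect control, in both duplicate plates, meaning non-specific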
# HEK293 MPD ctr-1 – checks TRPC6 inhibitor effects in parental HEK293 cells. membrane potential signal change, % at 10 µM. actives 60% (n = 920). shares compounds with TRPC6 inh. parental HEK293 membrane potential dye fluorescence;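 active = membrane potential signal shifting up or down by more than 3 SD of buffer-only wells, on both duplicate plates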
# HEK293 MPD ctr-2 – parental HEK293 nonspecific activity of TRPC6 modulators; shares compounds with TRPC6 inh; membrane potential dye fluorescence; membrane potential signal change, % at 10 µM; actives 51% (n = 2,400);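 active = membrane potential signal moves up or down beyond 5 SD from buffer-only wells, on both duplicate plates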
# HEK293 MPD ctr 2-2 – parental HEK293 nonspecific activity of TRPC6 modulators, second screen. shares compounds with TRPC6 inh. membrane potential dye fluorescence; after compound, maximal acetylcholine stimulation. inhibition, % at 10 µM. actives 14% (n = 2,400);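 active = membrane potential signal drops by more than 5 SD from the mean control signal, in both duplicate plates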;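 also: plate controls were acetylcholine ECmax control wells for no effect and buffer only wells for full effect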
# TRPC4 ctr mod – selectivity of TRPC6 modulators against mouse TRPC4. shares compounds with TRPC6 inh. percent change from control (negative = decrease, positive = increase), % at 10 µM. HEK293 TRPC4/mu-opioid, membrane potential fluorescence. actives 69% (n = 2,400);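 active = membrane potential signal moved up or down beyond 5 SD of buffer control wells, in both duplicate plates, actives on both sides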;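 also: plate controls were assay buffer wells for no effect and DAMGO maximal-effect wells for full effect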
# TRPC4 ctr inh 2 – mouse TRPC4 off-target activity of TRPC6 modulators, second screen | inhibition, % at 10 µM | HEK293 TRPC4/mu-opioid, membrane potential dye fluorescence; stimulated with maximal-effect DAMGO | actives 55% (n = 2,400) | shares compounds with TRPC6 inh;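 active = drop in membrane potential signal beyond 5 SD of the control wells in both duplicate plates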;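 also: TRPC4 counter screen for TRPC6 hits run under conditions tuned for TRPC6 not TRPC4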
# TRPC6 inh conf – confirmation of mouse TRPC6 inhibitors | shares compounds with TRPC6 inh | HEK293-TRPC6, membrane potential dye, ACh-evoked depolarization | inhibition, % at 10 µM | actives 43% (n = 3,300);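 active = fluorescence ratio falls more than 5 SD below the full-stimulation control mean, in both duplicate runs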;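 also: integrated fluorescence ratio of peak minus minimum over baseline after agonist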
# TRPC6 act conf – confirmation of mouse TRPC6 activators; shares compounds with TRPC6 inh; HEK293-TRPC6 membrane potential dye fluorescence, FDSS; activation, % at 10 µM; actives 11% (n = 2,800); AID 488961;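 active = ratio signal rise beyond 5 SD above unstimulated control wells' mean, seen in both duplicate runs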;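 also: plate controls were buffer EC0 wells for no effect and acetylcholine ECmax response for full effect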
# Active calls of the source: *; i = inactive; / = not tested or not shown.
SMILES,TRPC4 act,TRPC4 block,TRPC6 activator,TRPC6 inh,TRPC4 potent,HEK293 MPD ctr-2,HEK293 MPD ctr 2-2,TRPC4 ctr mod,TRPC4 ctr inh 2,TRPC6 inh conf,TRPC6 act conf,others
CCOC(=O)C1(C)/C(=N/Nc2ccccc2Cl)C(=O)C(=O)N1c1ccccc1 (stereo not drawn),i,i,i,-5.1*,i,-76%*,i,-21%*,48%*,i,i,
CC1(C)CC(=O)C(N=Nc2cccc(F)c2C#N)=C(O)C1,i,i,i,i,i,/,/,/,/,/,/,
OCCCN=c1cc(-c2ccccc2)oc2ccc(Cl)cc12,i,i,i,-7.3*,i,/,/,/,/,77%*,i,TRPC4 spec 2=68%*;TRPC4 spec=-19%*;HEK293 MPD ctr 2-1=i;HEK293 MPD ctr-1=-386%*
CN1CCN(C2CCN(S(=O)(=O)c3ccc(C(C)(C)C)cc3)CC2)CC1,i,i,13*,i,i,193%*,i,32%*,i,i,104%*,
C[n+]1ccc(/C=C/c2ccc(Br)cc2)cc1,i,i,i,-5.2*,i,-78%*,i,i,36%*,i,i,
O=C(Nc1ccncc1)c1ccc(N2CCCC2=O)cc1,i,i,i,-7.1*,i,-238%*,i,-42%*,34%*,i,i,
CCOC(=O)C(CC(=O)c1ccccc1)CC(=O)c1ccccc1,i,i,i,i,i,/,/,/,/,/,/,
CC1Cc2ccccc2N1C(=O)CSc1nnnn1Cc1ccccc1 (stereo not drawn),i,i,i,i,i,/,/,/,/,/,/,
CS(=O)(=O)c1ccc(-c2csc(-c3cccnc3)n2)cc1,i,i,i,i,i,/,/,/,/,/,/,
COc1ccc(OC)c(CNc2ncc(-c3ccc(F)cc3)n2C)c1,i,i,i,-5.3*,i,i,i,i,68%*,57%*,i,
CCOC(=O)C1CCN(CC(O)COCc2ccc(Cl)cc2)CC1 (stereo not drawn),i,i,i,i,i,/,/,/,/,/,/,
CCOC(=O)c1cnc2c(C(=O)OC)cccc2c1NCc1cccnc1,i,i,i,-6.2*,i,i,i,14%*,i,i,i,
Cn1c(CCN2CCCCC2)nc2cc(NC(=O)COc3ccc(Cl)cc3)ccc21,i,i,i,i,i,/,/,/,/,/,/,
Fc1ccc(C(c2nnnn2Cc2cccs2)N2CCN(C3CCCC3)CC2)cc1 (stereo not drawn),i,i,i,i,i,/,/,/,/,/,/,
